# Experimental data published in ChEMBL document CHEMBL3272032, “Antifolate studies. Activities of 40 potential antimalarial compounds against sensitive and chlorguanide triazine resistant strains of folate-requiring bacteria and Escherichia coli” (J Med Chem, 1977).
# Calls of active or inactive are those of the source. The rule behind the calls is not given here.
# Assays:
# Enterococcus faecium [1] = assay: Antibacterial activity against sensitive Streptococcus faecium ATCC 8043 assessed as reduction in growth; type: functional, organism-based
# How it was run: (§1)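 Folate-requiring strains grown in medium with folic acid, 0.002 µg/ml for S. faecium and 0.001 µg/ml for L. casei; P. cerevisiae given folinic acid, 0.001 µg/ml. Resistant substrains came from serial transfer in rising chlorguanide triazine, and the most resistant were used. Compounds tested up to 1000 µg/ml, or 100 µg/ml when supply was limited. Growth read as Klett turbidity; IC50 is the µM concentration giving 50% growth inhibition.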
# Enterococcus faecium [2] = assay: Antibacterial activity against chlorguanide triazine-resistant Streptococcus faecium ATCC 8043 assessed as reduction in growth; type: functional, organism-based; how it was run: as §1
# Plasmodium berghei [3] = assay: Antimalarial activity against Plasmodium berghei infected in sc dosed mouse assessed as dose required to survivors for period of 60 days; type: functional
# How it was run: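 Mice infected with a blood-induced P. berghei inoculum were given one subcutaneous dose in peanut oil. Survivors at 60 days counted as cured. The minimum curative dose is the lowest dose that cured any mouse.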
# Lacticaseibacillus casei [4] = assay: Fold increase in resistance, ratio of IC50 for chlorguanide triazine-resistant Lactobacillus casei ATCC 7469 to IC50 for sensitive Lactobacillus casei ATCC 7469; type: functional
# How it was run: (§2)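 Resistant substrains were made by serial transfer in rising concentrations of cycloguanil, and the most resistant isolate of each organism was used. Both strains were assayed turbidimetrically under identical conditions. FIR = IC50 of the resistant strain divided by IC50 of the sensitive parent.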
# Lacticaseibacillus casei [5] = assay: Antibacterial activity against sensitive Lactobacillus casei ATCC 7469 assessed as reduction in growth in presence of 0.001 ug/ml folic acid; type: functional, organism-based
# How it was run: (§3)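 Folate-requiring strains in the medium of the earlier assay method. Folic acid was 0.002 μg/ml for S. faecium and 0.001 μg/ml for L. casei. Turbidity read on a Klett-Summerson colorimeter. IC50 is the micromolar concentration reducing growth to 50% of control. Top concentration was 1000 μg/ml, or 100 μg/ml if supply was limited.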
# Lacticaseibacillus casei [6] = assay: Antibacterial activity against sensitive Lactobacillus casei ATCC 7469 assessed as reduction; type: functional, organism-based; how it was run: as §1
# Plasmodium berghei [7] = assay: Antimalarial activity against Plasmodium berghei infected in sc dosed mouse assessed as active dose required to increase of 100% in mean survival time; type: functional; settings: read-out: MED
# How it was run: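 Mice received a standard blood-induced P. berghei inoculum and were then treated with one subcutaneous dose of compound suspended in peanut oil. The minimum active dose is the lowest dose that raised mean survival time by 100%.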
# Lacticaseibacillus casei [8] = assay: Antibacterial activity against chlorguanide triazine-resistant Lactobacillus casei ATCC 7469 assessed as reduction in growth; type: functional, organism-based; how it was run: as §1
# Enterococcus faecium [9] = assay: Fold increase in resistance, ratio of IC50 for chlorguanide triazine-resistant Streptococcus faecium ATCC 8043 to IC50 for sensitive Streptococcus faecium ATCC 8043; type: functional
# How it was run: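 Resistant S. faecium substrain raised by serial transfer in increasing chlorguanide triazine. IC50 (µM, 50% growth inhibition by turbidity) was found for resistant and parent strains in folic acid (0.002 µg/ml) medium. Fold increase taken as IC50 resistant / IC50 sensitive.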
# Pediococcus [10] = assay: Fold increase in resistance, ratio of IC50 for chlorguanide triazine-resistant Pediococcus cerevisiae ATCC 808 to IC50 for sensitive Pediococcus cerevisiae ATCC 808; type: functional; how it was run: as §2
# Escherichia coli [11] = assay: Antibacterial activity against sensitive Escherichia coli ATCC 10536 assessed as reduction in growth; type: functional, organism-based
# How it was run: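 Growth inhibition in Sahyun et al. medium plus 0.6% acid-hydrolyzed casein. Growth read as turbidity on a Klett-Summerson photoelectric colorimeter. IC50 is the micromolar concentration giving 50% growth inhibition. Top concentration was 1000 μg/ml, or 100 μg/ml when compound was limited.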
# [12] = Antibacterial activity against sensitive Pediococcus cerevisiae ATCC 808 assessed as reduction; type: functional
# How it was run: (§4)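 P. cerevisiae grown with folinic acid at 0.001 μg/ml in the earlier-described medium. Turbidity read on a Klett-Summerson colorimeter. IC50 is the micromolar concentration reducing growth to 50% of control. Top concentration was 1000 μg/ml, or 100 μg/ml when supply was limited.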
# Pediococcus [13] = assay: Antibacterial activity against chlorguanide triazine-resistant Pediococcus cerevisiae ATCC 808 assessed as reduction in growth in presence of 0.001 ug/ml folinic acid; type: functional; how it was run: as §1
# Escherichia coli [14] = assay: Antibacterial activity against sensitive Escherichia coli ATCC 10536 assessed as reduction in growth in presence of p-aminobenzoic acid; type: functional, organism-based
# How it was run: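 Reversal test. Drug inhibition was challenged with PABA in Sahyun et al. medium plus 0.6% acid-hydrolyzed casein. Growth read as turbidity on a Klett-Summerson colorimeter. Scored as reversal or nonreversal of the drug inhibition.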
# Pediococcus [15] = assay: Antibacterial activity against sensitive Pediococcus cerevisiae ATCC 808 assessed as reduction in growth in presence of 0.001 ug/ml folinic acid; type: functional; how it was run: as §4
# [16] = Antibacterial activity against chlorguanide triazine-resistant Pediococcus cerevisiae ATCC 808 assessed as reduction in growth; type: functional; how it was run: as §1
# Enterococcus faecium [17] = assay: Antibacterial activity against chlorguanide triazine-resistant Streptococcus faecium ATCC 8043 assessed as reduction in growth in presence of 0.002 ug/ml folic acid; type: functional, organism-based; how it was run: as §1
# Enterococcus faecium [18] = assay: Antibacterial activity against sensitive Streptococcus faecium ATCC 8043 assessed as reduction in growth in presence of 0.002 ug/ml folic acid; type: functional, organism-based; how it was run: as §3
# Lacticaseibacillus casei [19] = assay: Antibacterial activity against chlorguanide triazine-resistant Lactobacillus casei ATCC 7469 assessed as reduction in growth in presence of 0.001 ug/ml folic acid; type: functional, organism-based; how it was run: as §1
SMILES,IC50 (Enterococcus faecium [1]) [µM],IC50 (Enterococcus faecium [2]) [µM],MCD (Plasmodium berghei [3]) [mg/kg],Ratio IC50 (Lacticaseibacillus casei [4]),inhibition (Lacticaseibacillus casei [5]),IC50 (Lacticaseibacillus casei [6]) [µM],minimal effective dose (Plasmodium berghei [7]) [mg/kg],IC50 (Lacticaseibacillus casei [8]) [µM],Ratio IC50 (Enterococcus faecium [9]),Ratio IC50 (Pediococcus [10]),IC50 (Escherichia coli [11]) [µM],IC50 [12] [µM],inhibition (Pediococcus [13]),inhibition (Escherichia coli [14]),inhibition (Pediococcus [15]),IC50 [16] [µM],inhibition (Enterococcus faecium [17]),inhibition (Enterococcus faecium [18]),inhibition (Lacticaseibacillus casei [19])
CCN1CCCC(Nc2cc(C)nc(NC(=N)Nc3ccc(Cl)c(Cl)c3)n2)C1 (configuration not stated),227,121,40,0.85,Active,65.1,20,55.7,0.53,1,85,32,Active,Active,Active,39,Active,Active,Active
CCCCN(CCCC)CC(O)c1cc(-c2ccc(Cl)c(Cl)c2)nc2c(Cl)cc(Cl)cc12 (configuration not stated),327,572,20,2,Active,170,5,250,2,1,182,290,Active,Active,Active,354,Active,Active,Active
Nc1ncc(Cc2ccc3c(c2)OCO3)c(N)n1,0.25,24.2,640,0.27,inactive,0.94,640,0.25,96.8,7.3,45,12.3,inactive,Active,inactive,90.1,inactive,inactive,inactive
Nc1nc(N)c2cc(NCc3ccc(Cl)c(Cl)c3)ccc2n1,0.006,2,80,0.08,inactive,0.4,20,0.03,330,3.5,33,0.2,inactive,Active,inactive,0.7,inactive,inactive,inactive
ClC(Cl)(Cl)c1ccc(C(Cl)(Cl)Cl)cc1,2000,1900,640,1,Active,1000,640,990,1,2,262,959,Active,Active,Active,2000,Active,Active,Active
CC1(C)N=C(N)N=C(N)N1OCCCOc1cc(Cl)c(Cl)cc1Cl,0.0001,0.019,160,19,inactive,0.021,20,0.4,190,267,1.7,0.003,inactive,Active,inactive,0.8,inactive,inactive,inactive
CC1(C)N=C(N)N=C(N)N1c1ccc(Cl)cc1 [CYCLOGUANIL],0.017,3300,40,147,inactive,16.3,20,2400,194000,26,> 3470,35,inactive,,inactive,900,inactive,inactive,inactive
COc1cc(Cc2cnc(N)nc2N)cc(OC)c1OC [TRIMETHOPRIM],0.08,1.2,>640,0.09,inactive,0.19,> 640,0.017,15,6,0.4,11.7,inactive,Active,inactive,67.5,inactive,inactive,inactive
CCc1nc(N)nc(N)c1-c1ccc(Cl)cc1 [PYRIMETHAMINE],0.008,10.5,40,0.05,inactive,5.1,10,0.24,1300,3,76,4,inactive,Active,inactive,12,inactive,inactive,inactive
Nc1nc(N)c2cc(S(=O)(=O)c3ccc4ccccc4c3)ccc2n1,0.002,0.08,1.25,0.23,inactive,0.04,0.63,0.009,40,25,< 0.2,0.002,inactive,Active,inactive,0.05,inactive,inactive,inactive
O=C1C(O)=C(CCCCCCCCC2CCCCC2)C(=O)c2ccccc21 [MENOCTONE],407,394,160,0.3,Active,61,40,19,1,0.6,> 2700,1000,Active,,Active,570,Active,Active,Active
